According to ChEMBL document CHEMBL1165881, “Synthesis and cytotoxicity evaluation of (tetrahydro-beta-carboline)-1,3,5-triazine hybrids as anticancer agents” (Eur J Med Chem, 2010):

Columns and labels:
MCF7 [1] = test: Cell cycle arrest in human MCF7 cells assessed as accumulation at S phase at 0.5 uM after 24 hrs using propidium iodide staining by flow cytometry; type: functional
KB = test: Cytotoxicity against human KB cells after 72 hrs by MTT assay; type: functional, cell-based; details: kb
Procedure, shortened: (§1)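 Seeded at 5000–10000 cells/well, incubated at 37 °C in CO2 with compounds at a range of concentrations, controls included, in triplicate wells. After 72 h, MTT solution (5 mg/mL) added; absorbance read at 540 nm. % cytotoxicity = 100 × [1 − (X/R1)] versus control absorbance; IC50 by nonlinear regression. Values are means of at least two independent experiments, three determinations each.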

MIA PaCa-2 = test: Cytotoxicity against human MIAPaCa2 cells after 72 hrs by MTT assay; type: functional, cell-based; details: mia paca-2; read-out: IC50; procedure, shortened: as §1
MDA-MB-231 [2] = test: Cell cycle arrest in human MDA-MB-231 cells assessed as accumulation at S phase at o.74 uM after 24 hrs using propidium iodide staining by flow cytometry; type: functional
K562 = test: Cytotoxicity against human K562 cells after 72 hrs by MTT assay; type: functional, cell-based; details: Homo sapiens, K562, 72 h; read-out: IC50; procedure, shortened: as §1
MDA-MB-231 [3] = test: Cell cycle arrest in human MDA-MB-231 cells assessed as accumulation at G2 phase at o.74 uM after 24 hrs using propidium iodide staining by flow cytometry; type: functional
MDA-MB-231 [4] = test: Cell cycle arrest in human MDA-MB-231 cells assessed as accumulation at G1 phase at 0.5 uM after 24 hrs using propidium iodide staining by flow cytometry; type: functional
MDA-MB-231 [5] = test: Cell cycle arrest in human MDA-MB-231 cells assessed as accumulation at G2 phase at 0.5 uM after 24 hrs using propidium iodide staining by flow cytometry; type: functional
MDA-MB-231 [6] = test: Cell cycle arrest in human MDA-MB-231 cells assessed as accumulation at S phase at 0.5 uM after 24 hrs using propidium iodide staining by flow cytometry; type: functional
MDA-MB-231 [7] = test: Cell cycle arrest in human MDA-MB-231 cells assessed as accumulation at G1 phase at o.74 uM after 24 hrs using propidium iodide staining by flow cytometry; type: functional
MCF7 [8] = test: Cell cycle arrest in human MCF7 cells assessed as accumulation at G1 phase at o.74 uM after 24 hrs using propidium iodide staining by flow cytometry; type: functional
A549 = test: Cytotoxicity against human […] cells after 72 hrs by MTT assay; type: functional, cell-based; details: a549; read-out: IC50; procedure, shortened: as §1
MCF7 [9] = test: Cell cycle arrest in human MCF7 cells assessed as accumulation at G1 phase at 0.5 uM after 24 hrs using propidium iodide staining by flow cytometry; type: functional
MCF7 [10] = test: Cell cycle arrest in human MCF7 cells assessed as accumulation at G2 phase at 0.5 uM after 24 hrs using propidium iodide staining by flow cytometry; type: functional
SW-620 = test: Cytotoxicity against human SW620 cells after 72 hrs by MTT assay; type: functional, cell-based; details: sw-620; read-out: IC50; procedure, shortened: as §1
MCF7 [11] = test: Cell cycle arrest in human MCF7 cells assessed as accumulation at G2 phase at o.74 uM after 24 hrs using propidium iodide staining by flow cytometry; type: functional
MCF7 [12] = test: Cell cycle arrest in human MCF7 cells assessed as accumulation at S phase at o.74 uM after 24 hrs using propidium iodide staining by flow cytometry; type: functional
PA-1 = test: Cytotoxicity against human PA1 cells after 72 hrs by MTT assay; type: functional, cell-based; details: pa-1; read-out: IC50; procedure, shortened: as §1
[13] = Cytotoxicity against mouse NIH/3T3 cells after 72 hrs by MTT assay; type: cell-based, NIH3T3; details: nih3t3; read-out: IC50; procedure, shortened: as §1
DU-145 = test: Cytotoxicity against human DU145 cells after 72 hrs by MTT assay; type: functional, cell-based; details: du-145; read-out: IC50; procedure, shortened: as §1
MCF7 [14] = test: Cytotoxicity against human MCF7 cells after 72 hrs by MTT assay; type: functional, cell-based; details: mcf7; read-out: IC50; procedure, shortened: as §1

## COC(=O)[C@@H]1Cc2c([nH]c3ccccc23)[C@@H](c2ccc(OC)cc2)N1c1nc(N2CCN(C)CC2)nc(N2CCN(C)CC2)n1
MCF7 [1]
  Activity: 35.5%
KB
  IC50: 8.06 µM
MIA PaCa-2
  IC50: 2.3 µM
MDA-MB-231 [2]
  Activity: 21.91%
K562
  IC50: 4.6 µM
MDA-MB-231 [3]
  Activity: 12.98%
MDA-MB-231 [4]
  Activity: 64.63%
MDA-MB-231 [5]
  Activity: 12.63%
MDA-MB-231 [6]
  Activity: 22.74%
MDA-MB-231 [7]
  Activity: 65.11%
MCF7 [8]
  Activity: 76.68%
A549
  IC50: 2.1 µM
MCF7 [9]
  Activity: 64.4%
MCF7 [10]
  Activity: 0.09%
SW-620
  IC50: 1.35 µM
MCF7 [11]
  Activity: 23.2%
MCF7 [12]
  Activity: 0.12%
PA-1
  IC50: 1.82 µM
[13]
  IC50: 1.96 µM
DU-145
  IC50: 6.75 µM
MCF7 [14]
  IC50: 0.74 µM
